These results are taken from ChEMBL document CHEMBL2176894, “Cyanobacterial peptides as a prototype for the design of potent β-secretase inhibitors and the development of selective chemical probes for other aspartic proteases” (J Med Chem, 2012).

The target in one experiment is T1, Cathepsin E (Homo sapiens, UniProt P14091).
T1 sequence (P14091 whole entry): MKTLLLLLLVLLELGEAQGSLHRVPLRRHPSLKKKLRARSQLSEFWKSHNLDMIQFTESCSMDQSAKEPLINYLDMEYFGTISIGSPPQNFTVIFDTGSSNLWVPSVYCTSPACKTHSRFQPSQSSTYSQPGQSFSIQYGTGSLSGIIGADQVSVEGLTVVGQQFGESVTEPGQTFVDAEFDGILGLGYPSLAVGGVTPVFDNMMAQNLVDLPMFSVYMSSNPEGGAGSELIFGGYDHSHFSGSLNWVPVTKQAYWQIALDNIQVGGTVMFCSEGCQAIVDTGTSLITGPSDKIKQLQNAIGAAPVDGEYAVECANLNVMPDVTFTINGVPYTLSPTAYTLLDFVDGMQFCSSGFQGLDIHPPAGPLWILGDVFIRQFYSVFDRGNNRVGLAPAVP
As to the kind of experiment: Inhibition of cathepsin E by fluorescence assay.

A further experiment has as its target Cathepsin D (Homo sapiens, UniProt P07339). Nature of the experiment: Inhibition of cathepsin D by fluorescence assay.
Experiment [1] deals with Gamma-secretase (Homo sapiens) (UniProt Q96BI3+Q9NZ42+Q8WW43+P49768+Q92542+P49810). Nature of the experiment: Inhibition of gamma secretase expressed in human H4 cells expressing BRI-C99 fusion protein assessed as C99 fragment accumulation fragment at 10 uM incubated for 16 hrs in by immunoblot. The experiment is classed as cell-based. The procedure, abridged: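 H4 cells overexpressing Bri-C99 (400000/well) were kept in Opti-MEM with 1% serum and treated 16 h with test compound (10 μM), LY411575 (100 nM) or BACE1 inhibitor IV (1 μM). Cells were lysed in TBS/1% Triton X-100 and run on a 12% bis-tris gel. Blots were probed with CT-20 antibody for furin-generated C99 and read on an infrared imager.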
Background: Immunoblotting shows a protein as a band on a membrane.

Experiment [2] has as its target T2, Beta-secretase 1 (Homo sapiens, UniProt P56817). Particulars: H4, at 10 µM.
Experiment [3] concerns the target T2, Beta-secretase 1. Nature of the experiment: Inhibition of BACE1 by fluorescence assay.

Molecules are shown by their SMILES. Calls of active or inactive are those of the source. No cut-off for these calls is given here. Starred links: 1 amine or outer side, 2 acyl side, 3 side chain; linkers in the order of their positions; H or OH if unused. Non-standard residues stand in square brackets, D forms with d. Residues, ends and D or L forms follow the SMILES beside them. *: point of attachment. Ahppa(3S,4S) = O=C(C[C@H](O)[C@H](Cc1ccccc1)N[*:1])[*:2]; dNMeF = CN[C@H](Cc1ccccc1)C(=O)O; NMeQ = CN[C@@H](CCC(N)=O)C(=O)O; Cbz = O=C(OCc1ccccc1)*

T2 sequence (P56817 whole entry): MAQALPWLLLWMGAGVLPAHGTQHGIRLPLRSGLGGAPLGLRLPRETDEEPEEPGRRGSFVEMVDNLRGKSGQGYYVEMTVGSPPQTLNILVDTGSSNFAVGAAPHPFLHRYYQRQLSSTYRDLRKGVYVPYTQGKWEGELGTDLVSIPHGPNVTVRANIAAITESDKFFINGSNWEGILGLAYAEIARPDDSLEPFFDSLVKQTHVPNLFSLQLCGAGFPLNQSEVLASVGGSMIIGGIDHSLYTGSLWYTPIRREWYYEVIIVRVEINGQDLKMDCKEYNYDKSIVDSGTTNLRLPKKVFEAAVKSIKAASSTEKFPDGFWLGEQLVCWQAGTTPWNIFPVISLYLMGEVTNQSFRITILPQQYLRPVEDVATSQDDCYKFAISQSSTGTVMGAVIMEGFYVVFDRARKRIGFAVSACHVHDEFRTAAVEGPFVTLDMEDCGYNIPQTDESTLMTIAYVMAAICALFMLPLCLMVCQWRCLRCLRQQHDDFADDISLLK
Sequence of Cathepsin D (P07339 65-162 limits assumed): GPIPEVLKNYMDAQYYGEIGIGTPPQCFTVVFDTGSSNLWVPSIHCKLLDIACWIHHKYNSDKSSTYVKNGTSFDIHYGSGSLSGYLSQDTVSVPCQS
Sequence of Cathepsin D (P07339 169-412 limits assumed): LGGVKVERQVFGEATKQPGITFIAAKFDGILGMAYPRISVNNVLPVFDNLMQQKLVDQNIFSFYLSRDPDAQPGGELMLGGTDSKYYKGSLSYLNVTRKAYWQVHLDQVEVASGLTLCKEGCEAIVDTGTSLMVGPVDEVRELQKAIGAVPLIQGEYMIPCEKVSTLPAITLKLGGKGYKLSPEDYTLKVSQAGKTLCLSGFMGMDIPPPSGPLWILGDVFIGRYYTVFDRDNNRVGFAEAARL

Broadly, the IC50 is the concentration at which inhibition is half-maximal. In the case of `COC(=O)[C@@H]1CCCN1C(=O)[C@@H](Cc1ccccc1)N(C)C(=O)[C@H](C)NC(=O)[C@H](CC(C)C)NC(=O)C[C@H](O)[C@H](Cc1ccccc1)NC(=O)[C@H](CCC(N)=O)NC(C)=O`, the figures for the IC50 on Cathepsin E and at Cathepsin D were 77.5 nM and 7.81 nM, respectively. For the same compound, the inhibition entry in experiment [1] is “inactive”.
For `COC(=O)[C@@H]1CCCN1C(=O)[C@H](Cc1ccccc1)N(C)C(=O)[C@@H](C)NC(=O)[C@H](CC(C)C)NC(=O)C[C@H](O)[C@H](Cc1ccccc1)NC(=O)[C@H](CCC(N)=O)N(C)C(=O)[C@@H](NC(=O)[C@H](C)O)C(C)C`, at Cathepsin E, the IC50 came to 1710 nM.
The same measure, in the same setting: to `COC(=O)[C@@H]1CCCN1C(=O)[C@@H](Cc1ccccc1)N(C)C(=O)[C@H](C)NC(=O)[C@H](CC(C)C)NC(=O)C[C@H](O)[C@H](Cc1ccccc1)NC(=O)[C@H](CCC(N)=O)N(C)C(=O)[C@@H](NC(=O)[C@H](C)O)C(C)C` [listing 1 of 2 here] belongs 66 nM.
On to `CC(C)C[C@@H](C=O)NC(=O)[C@H](CC(C)C)NC(=O)[C@@H](NC(=O)OCc1ccccc1)C(C)C` (Cbz-Val-Leu-Leu-aldehyde), for which the inhibition result on Beta-secretase 1 [2] was “Active”.
As to `COC(=O)[C@@H](Cc1ccccc1)N(C)C(=O)[C@H](C)NC(=O)[C@H](CC(C)C)NC(=O)C[C@H](O)[C@H](Cc1ccccc1)NC(C)=O`, the results for the 50% inhibitory concentration (IC50) at Beta-secretase 1 [3], against Cathepsin E and at Cathepsin D were over 10000 nM, 1520 nM and 412 nM, respectively.
As for `COC(=O)[C@@H]1CCCN1C(=O)[C@@H](Cc1ccccc1)N(C)C(=O)[C@H](C)NC(=O)[C@H](CC(C)C)NC(=O)C[C@H](O)[C@H](Cc1ccccc1)NC(=O)[C@H](CCC(N)=O)N(C)C(=O)[C@@H](NC(=O)OC(C)(C)C)C(C)C`, the IC50 at Cathepsin E stood at 1.92 nM; against Cathepsin D, 0.126 nM.
Regarding `CC(C)C[C@H](NC(=O)C[C@H](O)[C@H](Cc1ccccc1)NC(=O)[C@H](CCC(N)=O)N(C)C(=O)[C@@H](NC(=O)[C@H](C)O)C(C)C)C(=O)N[C@@H](C)C(=O)N(C)[C@H](Cc1ccccc1)C(=O)NC(C)C`, the IC50 on Beta-secretase 1 [3] was 166 nM; on Cathepsin E, 51.9 nM; on Cathepsin D, 254 nM. Moreover, the inhibition entry at Beta-secretase 1 [2] was “Active”.
In the case of `COC(=O)[C@@H]1CCCN1C(=O)[C@@H](Cc1ccccc1)N(C)C(=O)[C@H](C)NC(=O)[C@H](CC(C)C)NC(=O)C[C@H](O)[C@H](Cc1ccccc1)NC(C)=O`, the figures for the IC50 against Cathepsin E and against Cathepsin D were 4950 nM and 71.7 nM, respectively.
On to `COC(=O)[C@@H]1CCCN1C(=O)[C@@H](Cc1ccccc1)N(C)C(=O)[C@H](C)NC(=O)[C@H](CC(C)C)NC(=O)C[C@H](O)[C@H](Cc1ccccc1)NC(=O)[C@H](CCC(N)=O)N(C)C(=O)[C@@H](NC(=O)OCc1ccccc1)C(C)C` (Cbz-V[NMeQ][Ahppa(3S,4S)]LA[dNMeF]P-OMe), for which the values for the concentration for half-maximal inhibition (IC50) on Cathepsin E and against Cathepsin D were 0.724 nM and 0.0783 nM, respectively. For the same compound, in experiment [1], the inhibition result is “inactive”.
For `COC(=O)[C@@H]1CCCN1C(=O)[C@@H](Cc1ccccc1)N(C)C(=O)[C@H](C)NC(=O)[C@H](CC(C)C)NC(=O)C[C@H](O)[C@H](Cc1ccccc1)NC(=O)[C@H](CCC(N)=O)N(C)C(=O)[C@@H](NC(=O)[C@H](C)O)C(C)C` [TASIAMIDE B], the half-maximal inhibitory concentration (IC50) against Cathepsin E worked out at 37.5 nM.
For the compound `CC(C)C[C@H](NC(=O)C[C@H](O)[C@H](Cc1ccccc1)NC(=O)[C@H](CCC(N)=O)N(C)C(=O)[C@@H](NC(=O)[C@H](C)O)C(C)C)C(=O)N[C@@H](C)C(=O)N(C)[C@H](Cc1ccccc1)C(=O)NCc1ccccc1`, the IC50 against Beta-secretase 1 [3] was 124 nM; at Cathepsin E it was 30.4 nM; on Cathepsin D, 20.9 nM. Also, the inhibition entry on Beta-secretase 1 [2] was “Active”.
Turning to `COC(=O)[C@@H]1CCCN1C(=O)[C@@H](Cc1ccccc1)N(C)C(=O)[C@H](C)NC(=O)[C@H](CC(C)C)NC(=O)C[C@H](O)[C@H](Cc1ccccc1)NC(=O)[C@H](CCC(N)=O)N(C)C(=O)[C@@H](NC(=O)[C@H](C)O)C(C)C` [listing 2 of 2 here], in experiment [1], the inhibition entry was “inactive”.
In turn, `COC(=O)[C@@H]1CCCN1C(=O)[C@@H](Cc1ccccc1)N(C)C(=O)[C@@H](C)NC(=O)[C@H](CC(C)C)NC(=O)C[C@H](O)[C@H](Cc1ccccc1)NC(=O)[C@H](CCC(N)=O)N(C)C(=O)[C@@H](NC(=O)[C@H](C)O)C(C)C` showed an IC50 at Cathepsin E of 1450 nM.
